Measurements gathered from unrelated publications.
Protocols differ between the studies behind these lines.
Target: Calcium/calmodulin-dependent protein kinase type 1G (CAMK1G, Homo sapiens, UniProt Q96NX5)

CN(C)c1ncc(F)c(-c2cnn3ncccc23)n1 — remaining binding (binding, competition with immobilised ligand; 1 µM): 96%
CCN1CCN(Cc2ccc(C(=O)Nc3ccc(C)c(Oc4ccc5c(c4)CC(=O)N5)c3)cc2C(F)(F)F)CC1 — remaining binding (binding, competition with immobilised ligand; 1 µM): 94%
O=C(NCCCN1CCOCC1)c1ccc(Nc2nccc(-c3cc4ccccc4s3)n2)cc1 — remaining binding (binding, competition with immobilised ligand; 1 µM): 98%
COCCOc1nc(-c2ccc(Cl)nc2)nc2c1CN(C(=O)c1ncn3ccccc13)CC2 — remaining binding (cell-free assay, competition with immobilised ligand; 0.1 µM): 100%
COc1ncc2cc3ccccc3nc2c1C#N — remaining binding (cell-free assay, competition with immobilised ligand; 5 µM): 89%
c1cncc(-c2cccc(Nc3nccc(NC4CCCCC4)n3)c2)c1 — remaining binding (binding, competition with immobilised ligand; 10 µM): 81%
COc1ccnn2ncc(-c3ccnc(N(C)C)n3)c12 — remaining binding (binding; 1 µM): 100%
N#Cc1ccc(Nc2ccc3[nH]c(=O)[nH]c3c2)c(Cl)c1 — remaining binding (cell-free assay, competition with immobilised ligand; 1 µM): 100%
CC1CCCN1c1nccc(-c2cnn3ncccc23)n1 (stereo not shown) — remaining binding (binding, competition with immobilised ligand; 1 µM): 100%
C=CC(=O)N1CCC(C(=O)NCC(=O)N2CCN(c3nc(-c4cnc(N)nc4C(F)F)nc(N4CCOCC4)n3)CC2)CC1 — remaining binding (binding, competition with immobilised ligand; 1 µM): 100%
O=C(c1ccc(Nc2nccc(-c3cc4ccccc4s3)n2)cc1)N1CCC(N2CCCC2)CC1 — remaining binding (binding, competition with immobilised ligand; 1 µM): 72%
N[C@@H]1CCN(c2nccc(-c3cnn4ncccc34)n2)C1 — remaining binding (binding; 1 µM): 100%
O=C(c1ccc(Nc2ncc(Cl)c(-c3cc4ccccc4s3)n2)cc1)N1CCC(N2CCCC2)CC1 — remaining binding (binding, competition with immobilised ligand; 1 µM): 82%
O=C(NCC1CCOCC1)c1n[nH]cc1NC(=O)c1c(F)cccc1F — remaining binding (binding, competition with immobilised ligand; 1 µM): 96%
COc1cc(-c2cn(C3CCc4c(F)cccc4N(CC(F)(F)F)C3=O)nn2)ccc1-n1cnc(C)c1 (stereo not shown) — remaining binding (cell-free assay, competition with immobilised ligand; 1 µM): 100%
C[C@H]1CCN(c2nccc(-c3cnn4ncccc34)n2)C1 — remaining binding (binding; 1 µM): 97%
O=C(NC[C@@H]1[C@H]2CN(C(=O)OCc3cc(C(F)(F)F)cc(C(F)(F)F)c3)C[C@@H]12)c1ccc2[nH]nnc2c1 — remaining binding (cell-free assay, competition with immobilised ligand; 1 µM): 100%
Nc1ncc2c(n1)-c1c([nH]c3ccc(C#CC4CC4)cc13)CCCC2 — remaining binding (binding, competition with immobilised ligand; 1 µM): 87%
CC(=O)N1CCC(c2ccc(C(=O)NC(=N)N)cc2C(F)(F)F)CC1 — remaining binding (cell-free assay, competition with immobilised ligand; 1 µM): 100%
COc1cnc(Nc2cccc(S(N)(=O)=O)c2)nc1N1CCN(c2ccccc2)C(=O)C1 — remaining binding (binding, competition with immobilised ligand; 1 µM): 100%
CNCc1ccccc1-c1csc([C@H](C)Nc2nc(C)nc3cc(OC)c(OC)cc23)c1 — remaining binding (cell-free assay, competition with immobilised ligand; 1 µM): 96%
F[C@@H]1CCN(c2nccc(-c3cnn4ncccc34)n2)C1 — remaining binding (binding; 1 µM): 100%
